Assay results taken from ChEMBL document CHEMBL3593159, “Identification of 5-nitrofuran-2-amide derivatives that induce apoptosis in triple negative breast cancer cells by activating C/EBP-homologous protein expression” (Bioorg Med Chem, 2015).
The source made the active and inactive calls. No cut-off for these calls is given here.

What was measured:
HCC1806 [1] = assay: Cytotoxicity against human HCC1806 cells assessed as reduction in cell viability incubated for 3 days by cell-titer-Glo reagent based assay; type: functional; details: for IC50: HCC1806, 72 h
In short: (§1)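 Viability by CellTiter-Glo (ATP read-out). Cells plated at 3 × 10³/well in 384-well format overnight, then exposed to compound over a range (0.125–20 µM for initial series) for 3 d in RPMI 1640 with 10% FBS at 37°C, 5% CO₂. IC₅₀ fitted from dose–response curve.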

HCC1143 = assay: Cytotoxicity against human HCC1143 cells assessed as reduction in cell viability incubated for 3 days by cell-titer-Glo reagent based assay; type: functional; details: HCC1143, 72 h; in short: as §1
HCC38 = assay: Cytotoxicity against human HCC38 cells assessed as reduction in cell viability incubated for 3 days by cell-titer-Glo reagent based assay; type: functional; details: HCC38, 72 h; in short: as §1
HCC1806 [2] = assay: Induction of apoptosis in human HCC1806 cells assessed as increase in caspase-3 cleavage at 10 uM incubated for 8 and 24 hrs by Western blotting method; type: functional, cell-based
In short: (§2)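 HCC-1806 cells (8 × 10⁵ per 60-mm dish) treated with 10 µM for the indicated times, lysed in buffer with EDTA and phosphatase inhibitors; 20 µg protein on 7% SDS-PAGE, PVDF transfer, primary then HRP secondary antibodies (1:3000). α-Tubulin loading control; representative of 3 experiments.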

HCC1806 [3] = assay: Induction of apoptosis in human HCC1806 cells assessed as reduction in cell number at 10 uM incubated for 24 hrs by live-cell phase-contrast microscopy; type: functional, cell-based
In short: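 Near-confluent HCC-1806 cultures treated with 10 µM compound or DMSO for 24 h, then imaged by live-cell phase-contrast microscopy at 10× magnification.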

HCC1806 [4] = assay: Increase in CHOP mRNA expression in human HCC1806 cells incubated for 8 hrs by qRT-PCR method; type: functional, cell-based
In short: (§3)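 HCC-1806 cells (4 × 10⁵/well, 6-well) treated at a series of concentrations for 8 h; total RNA by TRIzol, 2 µg reverse transcribed, CHOP mRNA by qRT-PCR. Means of 4 replicate wells, 3 experiments, t-test vs DMSO.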

HCC1806 [5] = assay: Increase in CHOP mRNA expression in human HCC1806 cells at 10 uM by qRT-PCR method; type: functional, cell-based; details: TDE = time-dependent effect
In short: (§4)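 HCC-1806 cells (4 × 10⁵/well) exposed to 10 µM over a time course; CHOP mRNA by qRT-PCR after TRIzol extraction and reverse transcription of 2 µg RNA. Means of 4 replicate wells, 3 experiments, t-test vs 0 h.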

HCC1806 [6] = assay: Increase in CHOP mRNA expression in human HCC1806 cells incubated for 8 hrs by qRT-PCR method relative to control; type: functional; in short: as §3
HCC1806 [7] = assay: Increase in CHOP mRNA expression in human HCC1806 cells at 10 uM by qRT-PCR method relative to control; type: functional; in short: as §4
HCC1806 [8] = assay: Increase in CHOP protein expression in human HCC1806 cells at 10 uM incubated for 2 and 24 hrs by Western blotting method; type: functional, cell-based; details: in the assay text read “4 and 24 hrs” for “2 and 24 hrs”; in short: as §2
MCF7 = assay: Cytotoxicity against human MCF7 cells assessed as reduction in cell viability incubated for 3 days by cell-titer-Glo reagent based assay; type: functional
In short: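 HCC-1806 and MCF7 cells exposed to compound for 3 d, viability read by CellTiter-Glo kit; means of 4 replicate wells, representative of 3 independent experiments.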

HCC1806 [9] = assay: Increase in ATF4 mRNA expression in human HCC1806 cells at 10 uM incubated for 2 to 8 hrs by qRT-PCR method; type: functional, cell-based
In short: (§5)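 HCC-1806 cells treated with 10 µM over a time course; ATF4, GADD34 or Bim mRNA by qRT-PCR. Means of 4 replicate wells, representative of 3 experiments, Student's t-test vs DMSO-treated cells.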

HCC1806 [10] = assay: Increase in ATF4 protein in human HCC1806 cells at 10 uM incubated for 2 to 8 hrs by Western blotting method; type: functional, cell-based; in short: as §2
HCC1806 [11] = assay: Increase in eIF2alpha phosphorylation in human HCC1806 cells at 10 uM incubated for 1 to 24 hrs by Western blotting method; type: functional, cell-based; in short: as §2
HCC1806 [12] = assay: Increase in GADD34 mRNA expression in human HCC1806 cells at 10 uM incubated for 2 to 24 hrs by qRT-PCR method; type: functional, cell-based; details: TDE = time-dependent effect; in short: as §5
HCC1806 [13] = assay: Reduction in eIF2alpha phosphorylation in human HCC1806 cells at 10 uM incubated for 1 to 24 hrs by Western blotting method; type: functional, cell-based; in short: as §2
HCC1806 [14] = assay: Reduction in ATF4 protein in human HCC1806 cells at 10 uM incubated for 2 to 8 hrs by Western blotting method; type: functional, cell-based; in short: as §2
HCC1806 [15] = assay: Increase in XBP1 mRNA splicing in human HCC1806 cells at 10 uM incubated for 2 hrs by RT-PCR method (reference value: 11%); type: functional
In short: (§6)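 HCC-1806 cells given 10 µM compound or tunicamycin 1 µg/mL over a time course; XBP1 RT-PCR products resolved on agarose gel, GAPDH internal control. Spliced fraction by densitometry as XBP1s/(XBP1s+XBP1u) × 100%; 3 experiments.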

HCC1806 [16] = assay: Increase in XBP1 mRNA splicing in human HCC1806 cells at 10 uM incubated for 4 hrs by RT-PCR method (reference value: 11%); type: functional; in short: as §6
HCC1806 [17] = assay: Increase in XBP1 mRNA splicing in human HCC1806 cells at 10 uM incubated for 8 hrs by RT-PCR method (reference value: 11%); type: functional; in short: as §6
HCC1806 [18] = assay: Increase in XBP1 mRNA splicing in human HCC1806 cells at 10 uM incubated for 24 hrs by RT-PCR method (reference value: 11%); type: functional; in short: as §6
HEK-293T [19] = assay: Increase in UPRE-mediated luciferase expression in HEK293T cells stably transfected with UPRE-luciferase gene at 10 uM incubated for 24 hrs by luciferase reporter gene assay relative to control; type: functional, Homo sapiens
In short: (§7)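 HEK293T cells stably carrying CHOP-, ERSE- or UPRE-luciferase reporters plated 7 × 10³/well in 384-well plates, after 16 h given compound (10 µM), tunicamycin 1 µg/mL or DMSO for 24 h; luciferase by Bright-Glo. Means of 4 replicate wells, representative of 3 experiments.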

HEK-293T [20] = assay: Increase in ERSE-mediated luciferase expression in HEK293T cells stably transfected with ERSE-luciferase gene at 10 uM incubated for 24 hrs by luciferase reporter gene assay; type: functional, cell-based; details: Homo sapiens; in short: as §7
HCC1806 [21] = assay: Cytotoxicity against human HCC1806 cells assessed as reduction in cell viability at 5 uM incubated for 48 hrs in presence of control siRNA by cell-titer-Glo reagent based assay; type: functional
In short: (§8)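 HCC-1806 cells in serum-free RPMI transfected with 20 nM CHOP or scrambled siRNA by lipofection; after 6 h medium replaced with 10% FBS RPMI and compound (5 µM) or DMSO added for 48 h in 96-well format. Viability by CellTiter-Glo; 3 independent experiments, Student's t-test vs DMSO.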

HCC1806 [22] = assay: Cytotoxicity against human HCC1806 cells assessed as reduction in cell viability at 5 uM incubated for 48 hrs in presence of CHOP siRNA by cell-titer-Glo reagent based assay; type: functional; in short: as §8
HCC1806 [23] = assay: Increase in CHOP mRNA expression in human HCC1806 cells at 5 uM in presence of control siRNA incubated for 48 hrs by qRT-PCR method; type: functional, cell-based
In short: (§9)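 HCC-1806 cells transfected with CHOP or scrambled siRNA; 6 h later treated with 5 µM compound or DMSO for 48 h. CHOP mRNA by RT-PCR with GAPDH as internal control; 3 independent experiments.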

HCC1806 [24] = assay: Increase in CHOP mRNA expression in human HCC1806 cells at 5 uM in presence of CHOP siRNA incubated for 48 hrs by qRT-PCR method; type: functional, cell-based; in short: as §9
HCC1806 [25] = assay: Reduction in Bcl-2 protein expression in human HCC1806 cells at 10 uM incubated for 2 to 24 hrs by Western blotting method; type: functional, cell-based; in short: as §2
HCC1806 [26] = assay: Increase in Bim mRNA expression in human HCC1806 cells at 10 uM by RT-PCR method; type: functional, cell-based; details: TDE = time-dependent effect; in short: as §5
HCC1806 [27] = assay: Increase in cleaved caspase-4 protein expression in human HCC1806 cells at 10 uM incubated for 8 to 24 hrs by Western blotting method; type: functional, cell-based; in short: as §2

CC1CCN(c2ccc(NC(=O)c3ccco3)cc2)CC1
IC50 (HCC1806 [1]): > 40 µM

CCc1ccc(NC(=O)c2ccc([N+](=O)[O-])o2)cc1
IC50 (HCC1806 [1]): 5 µM

Cc1cc(NC(=O)c2ccc([N+](=O)[O-])o2)c(C)cc1I
IC50 (HCC1806 [1]): 3 µM

O=C(Nc1ccc(N2CCCCC2)c(F)c1)c1ccco1
IC50 (HCC1806 [1]): > 40 µM

COc1ccc(Cl)cc1NC(=O)c1ccc([N+](=O)[O-])o1
IC50 (HCC1806 [1]): 7 µM

CC(C)Cc1ccccc1NC(=O)c1ccc([N+](=O)[O-])o1
IC50 (HCC1806 [1]): > 40 µM

CC1CCN(c2ccc(NC(=O)c3ccc([N+](=O)[O-])o3)cc2)CC1
Activity (HCC1806 [1]): Dose-dependent effect
IC50 (HCC1806 [1]): 2.8 µM
IC50 (HCC1143): 2.1 µM
IC50 (HCC38): 2.5 µM
Activity (HCC1806 [2]): Active
Activity (HCC1806 [3]): Active
Activity (HCC1806 [4]): Dose-dependent effect
Activity (HCC1806 [5]): tde
fold change (FC) (HCC1806 [6]): 9
fold change (FC) (HCC1806 [7]): 9
Activity (HCC1806 [8]): Active
Activity (MCF7): Dose-dependent effect
Activity (HCC1806 [9]): Active
Activity (HCC1806 [10]): Active
Activity (HCC1806 [11]): Active
Activity (HCC1806 [12]): tde
Activity (HCC1806 [13]): Active
Activity (HCC1806 [14]): Active
Activity (HCC1806 [15]): 19.6%
Activity (HCC1806 [16]): 16.4%
Activity (HCC1806 [17]): 14.2%
Activity (HCC1806 [18]): 15.3%
fold change (FC) (HEK-293T [19]): < 2
Activity (HEK-293T [20]): inactive
Activity (HCC1806 [21]): Active
Activity (HCC1806 [22]): inactive
Activity (HCC1806 [23]): Active
Activity (HCC1806 [24]): Active
Activity (HCC1806 [25]): Active
Activity (HCC1806 [26]): tde
Activity (HCC1806 [27]): Active

CCC1CCN(c2ccc(NC(=O)c3ccco3)cc2Cl)CC1
IC50 (HCC1806 [1]): > 40 µM

O=C(Nc1ccc(Cl)cc1)c1ccc([N+](=O)[O-])o1
IC50 (HCC1806 [1]): 5.1 µM

Cc1ccc(NC(=O)c2ccc([N+](=O)[O-])o2)cc1
IC50 (HCC1806 [1]): 6.7 µM
